Here are results for six molecules from ChEMBL document CHEMBL5370536, “Design, synthesis, and biological activity of dual monoamine oxidase A and heat shock protein 90 inhibitors, N-Methylpropargylamine-conjugated 4-isopropylresorcinol for glioblastoma” (Eur J Med Chem, 2023).

Calls of active or inactive are those of the source. The calls are words filed in the database; no cut-off is given here. Bounds are passed on as bounds.

Data set [1] in a line: Antiproliferative activity against mouse GL26 cells assessed as inhibition of cell growth measured after 48 hrs by MTT assay. In kind it is functional, cell-based. To be noted: GL26, 48 h. In a few lines:
(§1)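 Cells plated at 5×10³ per well 24 h before compound and grown in DMEM with 10% FBS at 37°C, 5% CO₂. After 48 h exposure, the medium was replaced with 0.5 mg/mL MTT for 3 h. Formazan was dissolved in DMSO and read at 570 nm.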

Data set [2] concerns U-251. Description: Antiproliferative activity against human Temozolomide-resistant U-251 cells assessed as inhibition of cell growth measured after 48 hrs by MTT assay. The settings on record: U-251, 48 h. In kind it is functional, cell-based. The method in brief:
as §1

For data set [3], the target named is T1, Amine oxidase [flavin-containing] A (Mus musculus, UniProt Q64133).
T1 sequence (Q64133 whole entry): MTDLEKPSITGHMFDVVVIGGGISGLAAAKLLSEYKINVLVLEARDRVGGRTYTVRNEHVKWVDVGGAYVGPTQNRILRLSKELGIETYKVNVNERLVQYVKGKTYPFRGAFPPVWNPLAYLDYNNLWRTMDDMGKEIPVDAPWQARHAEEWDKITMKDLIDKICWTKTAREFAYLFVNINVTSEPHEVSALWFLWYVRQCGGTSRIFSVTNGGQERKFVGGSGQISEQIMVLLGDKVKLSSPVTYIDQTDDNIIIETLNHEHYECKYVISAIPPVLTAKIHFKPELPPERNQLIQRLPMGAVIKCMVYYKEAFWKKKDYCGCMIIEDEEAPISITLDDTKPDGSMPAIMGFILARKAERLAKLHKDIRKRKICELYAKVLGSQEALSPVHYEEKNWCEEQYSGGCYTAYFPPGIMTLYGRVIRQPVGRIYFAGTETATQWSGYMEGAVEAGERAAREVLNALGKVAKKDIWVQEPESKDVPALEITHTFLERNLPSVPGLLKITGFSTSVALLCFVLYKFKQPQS
Description: Inhibition of MAO A in mouse GL26 cells preincubated for 20 mins followed by 14C-labeled 5-hydroxytryptamine addition and measured after 20 mins by scintillation counter analysis. In kind it is cell-based.

Data set [4] addresses Heat shock protein HSP 90-alpha (Homo sapiens, UniProt P07900). Put plainly: Inhibition of human recombinant HSP90alpha preincubated for 30 mins followed by FITC-GM addition and mesured after 3 hrs by fluorescence polarization assay.
Data set [5] can be described thus: Antiproliferative activity against human patient-derived TMZ-resistant GBM cells with MGMT negative P3R cell assessed as inhibition of cell growth measured after 72 hrs by CCK8 method. In kind it is functional, cell-based. In a few lines: (§2)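 Cell lines from ATCC or from patient surgical specimens (P1S, P3, P3R), kept in DMEM with 10% FBS and 1% penicillin/streptomycin at 37°C, 5% CO₂. P3R medium also held 50 μM TMZ. Cells were seeded at 2×10³/well 24 h before compound, then exposed 72 h.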

Data set [6] deals with GL26. Put plainly: Downregulation of IFN-gamma induced PD-L1 expression in mouse GL26 cells incubated for 24 hrs by flow cytometry analysis. The data set is classed as functional, cell-based. In a few lines: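 GL26 cells at 3.6 × 10⁵ per well were treated at various concentrations with or without 10 ng/mL IFN-γ for 24 h. Cells were stained with goat anti-PD-L1 for 1 h in PBS/0.05% BSA, then FITC donkey anti-goat for 1 h, and read by flow cytometry. MFI was normalised to the secondary-antibody-only isotype control and expressed as an MFI ratio.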

The nature of data set [7]: Antiproliferative activity against human patient-derived P3 cell assessed as inhibition of cell growth measured after 72 hrs by CCK8 method. In kind it is functional, cell-based. In a few lines:
as §2

The next data set concerns A549. Put plainly: Growth inhibition of human A549 cells incubated for 48 hrs by SRB assay. The data set is classed as functional. In a few lines:
(§3)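 NCI-60 panel screen: cells seeded at 5000 to 40000 per well according to doubling time, 24 h before drug addition at various concentrations. A time-zero plate was TCA-fixed at drug addition. After 48 h drug exposure, growth was read by sulforhodamine B staining. Percent growth = [(Ti − Tz)/(C − Tz)] × 100, and GI50 is the concentration at which this equals 50.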

A further data set deals with U-87 MG. Description: Antiproliferative activity against human U-87 MG cells assessed as inhibition of cell growth measured after 72 hrs by CCK8 method. In kind it is functional, cell-based, U-87MG ATCC. The method in brief: as §2
A further data set deals with SF-268. Description: Growth inhibition of human SF-268 cells incubated for 48 hrs by SRB assay. In kind it is functional. The method in brief: as §3
Data set [8] relates to U-251. Description: Upregulation of HSP70 expression in human Temozolomide-resistant U-251 cells incubated for 24 hrs by Western blot analysis. The data set is classed as functional, cell-based. The settings on record: dose 0.1-3 µM.
The subject of data set [9] is U-251. Description: Downregulation of HER2 expression in human Temozolomide-resistant U-251 cells incubated for 24 hrs by Western blot analysis. In kind it is functional, cell-based. To be noted: dose 0.1-3 µM.
For the next data set, the system named is LN-229. Description: Antiproliferative activity against human LN-229 cells assessed as inhibition of cell growth measured after 72 hrs by CCK8 method. To be noted: LN-229, 72 h. The data set is classed as functional, cell-based. In a few lines:
as §2

Data set [10] deals with GL26. Description: Downregulation of HER2 expression in mouse GL26 cells incubated for 24 hrs by Western blot analysis. The data set is classed as functional, cell-based. To be noted: dose 0.1-3 µM.
The subject of data set [11] is GL26. Put plainly: Upregulation of HSP70 expression in mouse GL26 cells incubated for 24 hrs by Western blot analysis. In kind it is functional, cell-based. The settings on record: dose 0.1-3 µM.
For data set [12], the system named is GL26. Description: Downregulation of Akt phosphorylation expression at Ser 473 residues in mouse GL26 cells incubated for 24 hrs by Western blot analysis. The data set is classed as functional, cell-based. The settings on record: dose 0.1-3 µM.
The subject of another data set is K562. Put plainly: Growth inhibition of human K562 cells incubated for 48 hrs by SRB assay. The data set is classed as functional. The method in brief: as §3
In a further data set the test system is T98G. Put plainly: Antiproliferative activity against human T98G cells assessed as inhibition of cell growth measured after 72 hrs by CCK8 method. The data set is classed as functional, cell-based. The method in brief: as §2
Data set [13] has as its system HCT-116. Description: Downregulation of PD-L1 expression in human HCT-116 cells. The data set is classed as functional, cell-based. In a few lines: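 HCT116 cells at 3 × 10⁵ per well were treated at various concentrations with or without 20 ng/mL IFN-γ for 48 h. Cells were stained with mouse anti-PD-L1 for 1 h in PBS/0.05% BSA, then FITC goat anti-mouse for 1 h. Surface FITC mean fluorescence intensity was measured by flow cytometry.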

Data set [14] in a line: Antitumor activity against mouse GL26 cells xenografted in C57BL/6J mouse model assessed as tumor growth inhibition at 25 mg/kg, ip administered daily for 3 days followed by every 3 days for 14 days by caliper method relative to control. In kind it is functional. The settings on record: GL26, 336 h, time 14 day, read-out: TGI. The method in brief: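 Male C57BL/6J mice aged 8-9 weeks received 2 × 10⁵ GL26 cells subcutaneously in the lower back. From day 9 after implantation, once tumours were palpable, 25 mg/kg was given i.p. daily for 3 days and then every 3 days over 14 days. Caliper volume was length × width² ÷ 2. TGI% was taken relative to the mean tumour size of the vehicle group.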

A further data set deals with A 172. Description: Antiproliferative activity against human A-172 cells assessed as inhibition of cell growth measured after 72 hrs by CCK8 method. The data set is classed as functional, cell-based. The settings on record: A 172, 72 h. In a few lines:
as §2

In data set [15] the test system is HCT-116. Put plainly: Growth inhibition of human HCT-116 cells incubated for 48 hrs by SRB assay. The data set is classed as functional. In a few lines:
as §3

Another data set has as its system RPMI-8226. Description: Growth inhibition of human RPMI-8226 cells incubated for 48 hrs by SRB assay. The data set is classed as functional. In a few lines:
as §3

For data set [16], the system named is U-251. Description: Growth inhibition of human U-251 cells incubated for 48 hrs by SRB assay. In kind it is functional. In a few lines:
as §3

The nature of data set [17]: Toxicity in C57BL/6J mouse assessed as change in body weight at 25 mg/kg, ip measured after 3 days. The data set is classed as organism-based. The settings on record: in vivo, 72 h, time 3 day. In a few lines: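 Male C57BL/6J mice, 8-9 weeks old, given 2 × 10⁵ GL26 cells subcutaneously in the lower back. From day 9, when tumor was visible, dosing was i.p. for 14 days with vehicle, clorgyline 10 mg/kg daily, or test compounds 25 mg/kg daily for the first 3 days then every 3 days. Tumor was measured by caliper, volume = length × width² ÷ 2, and TGI% was taken against the vehicle-group mean. Body weight was tracked.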

In the next data set the test system is HL-60. Put plainly: Growth inhibition of human HL-60 cells incubated for 48 hrs by SRB assay. The data set is classed as functional. The method in brief: as §3
The subject of data set [18] is U-251. Description: Downregulation of Akt phosphorylation expression at Ser 473 residues in human Temozolomide-resistant U-251 cells incubated for 24 hrs by Western blot analysis. The settings on record: dose 0.1-3 µM. In kind it is functional, cell-based.
The test system of a further data set is NCI-H460. Put plainly: Growth inhibition of human NCI-H460 cells incubated for 48 hrs by SRB assay. The data set is classed as functional. The method in brief: as §3
Another data set relates to SF-539. Description: Growth inhibition of human SF-539 cells incubated for 48 hrs by SRB assay. The data set is classed as functional. In a few lines: as §3
A further data set has as its system SF-295. Put plainly: Growth inhibition of human SF-295 cells incubated for 48 hrs by SRB assay. The data set is classed as functional. In a few lines: as §3
Data set [19] can be described thus: Antiproliferative activity against human patient-derived, TMZ-resistant and concurrent chemo-radiotherapy (CCRT)-resistant P1S cell assessed as inhibition of cell growth measured after 72 hrs by CCK8 method. The data set is classed as functional, cell-based. In a few lines:
as §2

Data set [20] in a line: Antiproliferative activity against human U373 MG cells assessed as inhibition of cell growth measured after 72 hrs by CCK8 method. The data set is classed as functional, cell-based, U-373MG ATCC. In a few lines:
as §2

The test system of a further data set is SNB-19. Description: Growth inhibition of human SNB-19 cells incubated for 48 hrs by SRB assay. The data set is classed as functional. In a few lines:
as §3

The test system of a further data set is NCI-H522. Description: Growth inhibition of human NCI-H522 cells incubated for 48 hrs by SRB assay. In kind it is functional. The method in brief: as §3
Another data set relates to SNB-75. Put plainly: Growth inhibition of human SNB-75 cells incubated for 48 hrs by SRB assay. In kind it is functional. The method in brief:
as §3

Take `C#CCN(C)CCCOc1ccc(NC(=O)c2cc(C(C)C)c(O)cc2O)cc1Cl`: the concentration for half-maximal inhibition (IC50) in data set [1] is more than 10000 nM; with U-251 [2], more than 10000 nM; in data set [3] it was 110 nM; in data set [4], more than 10000 nM.

In data set [3], `C#CCN(C)CCCOc1cc(N(CC)C(=O)c2cc(C(C)C)c(O)cc2O)ccc1Cl` returned an IC50 of more than 10000 nM.

The molecule `C#CCN(C)CCCOc1cccc(N(CCC)C(=O)c2cc(C(C)C)c(O)cc2O)c1Cl` came in with an IC50 in [3] of 880 nM.

Take `C#CCN(C)CCCOc1cc(N(C)C(=O)c2cc(C(C)C)c(O)cc2O)ccc1Cl`: the IC50 in data set [3] was more than 10000 nM.

In the case of `C#CCN(C)CCCOc1cccc(NC(=O)c2cc(C(C)C)c(O)cc2O)c1Cl`, it took 2360 nM to reach half-maximal inhibition in data set [3] (IC50).

Consider `C#CCN(C)CCCOc1ccc(N(C)C(=O)c2cc(C(C)C)c(O)cc2O)cc1Cl`, for which the IC50 is 730 nM in [1]; 2530 nM in data set [5]; 2730 nM in data set [7]; 350 nM in the data set with U-87 MG; 400 nM with LN-229; 840 nM in the data set with U-251 [2]. In addition, the IC50 in the data set on T98G turned out to be 460 nM; with A 172, 3310 nM; in [3] it was 1770 nM; in [19], 860 nM; in data set [20], 1460 nM; in data set [4], 19 nM. Moreover, the Activity result in the data set on GL26 [6], with U-251 [8], in the data set on U-251 [9], in the data set with GL26 [10], in the data set on GL26 [11] and in the data set with GL26 [12] was “Dose-Dependent Effect” each time. The Activity result in data set [17] is “Toxic”; in the data set with U-251 [18] it was “Dose-Dependent Effect”. In addition, the concentration for 50% growth inhibition (GI50) with A549 stood at 190 nM; with SF-268 it was 520 nM; with K562 it was 70 nM; in the data set on HCT-116 [15], 80 nM; in the data set on RPMI-8226, 380 nM; with U-251 [16] it was 320 nM. Also, the 50% growth inhibitory concentration (GI50) with HL-60 worked out at 40 nM; with NCI-H460, 40 nM; in the data set on SF-539, 320 nM; in the data set with SF-295, 290 nM; in the data set on SNB-19, 440 nM; in the data set on NCI-H522 it was 80 nM. Also, the GI50 in the data set on SNB-75 was determined as 420 nM. In the data set with HCT-116 [13], the outcome was Active. For the same molecule, the inhibition in vivo at 25 mg/kg in data set [14] is 63.2%.
